Results: publication PMC4862586 (The New England journal of medicine, 2015)

Tests used:
[1] = test system: CLL; conditions: cited from earlier work
[2] = test system: platelet aggregation; experiment: Platelet aggregation derived from blood of patients; format: in vivo, human; conditions: blood of patients receiving the drug
[3] = test system: phosphorylated Btk; experiment: Phosphorylation of Btk by intracellular flow cytometry; format: in vivo, human; conditions: respective time points across all cohorts
In short: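 Patients with relapsed CLL received oral drug continuously at 100, 175, 250 or 400 mg once daily (dose escalation) or 100 mg twice daily (phase 2 expansion). Phosphorylated Btk in blood samples was measured by intracellular flow cytometry.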

[4] = biological target: T1, Itk (Homo sapiens, UniProt Q08881); experiment: Itk inhibition; format: cell-based
T1 sequence (Q08881 1-620): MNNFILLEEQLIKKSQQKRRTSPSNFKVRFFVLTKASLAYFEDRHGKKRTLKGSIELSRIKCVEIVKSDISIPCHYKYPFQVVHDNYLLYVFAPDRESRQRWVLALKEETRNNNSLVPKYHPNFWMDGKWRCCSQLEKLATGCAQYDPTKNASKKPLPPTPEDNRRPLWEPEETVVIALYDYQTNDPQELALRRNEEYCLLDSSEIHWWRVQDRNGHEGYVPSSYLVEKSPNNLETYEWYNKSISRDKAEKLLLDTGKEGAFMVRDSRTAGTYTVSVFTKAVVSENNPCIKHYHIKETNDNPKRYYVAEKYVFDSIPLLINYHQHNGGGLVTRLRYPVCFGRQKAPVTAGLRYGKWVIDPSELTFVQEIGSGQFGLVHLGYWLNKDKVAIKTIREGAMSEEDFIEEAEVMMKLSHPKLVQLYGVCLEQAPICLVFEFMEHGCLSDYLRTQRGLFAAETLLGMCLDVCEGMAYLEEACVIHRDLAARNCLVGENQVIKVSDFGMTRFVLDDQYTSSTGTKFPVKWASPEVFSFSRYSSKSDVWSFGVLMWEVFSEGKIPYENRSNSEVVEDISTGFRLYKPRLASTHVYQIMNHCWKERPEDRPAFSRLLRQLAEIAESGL

[5] = test system: natural killer cells; format: cell-based, human; conditions: obinutuzumab-coated CLL cells
[6] = test system: naturally occurring canine B-cell lymphomas; conditions: cited from earlier work
[7] = test system: pro-inflammatory cytokines; experiment: Pro-inflammatory cytokine levels in patients; format: in vivo, human; conditions: from baseline to day 28 of treatment
In short: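 Patients with relapsed CLL were dosed orally and continuously at 100–400 mg once daily or 100 mg twice daily. Change in serum cytokines from baseline was tested by Wilcoxon signed-rank. Only patients with baseline and every follow-up value were included, and there was no multiplicity adjustment.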

[8] = Serum immunoglobulins and immune cell numbers over time in patients; format: in vivo
[9] = Pharmacokinetics in patients, cycle 1, non-compartmental analysis; format: in vivo; conditions: human, po
[10] = test system: relapsed CLL; experiment: Phase 1–2 multicenter study: clinical response; format: in vivo, human; conditions: for Resolution of B symptoms: 16 patients with B symptoms at baseline
[11] = test system: EGFR; experiment: EGFR signaling; format: cell-based
[12] = test system: primary CLL cells; experiment: B-cell receptor signaling in primary CLL cells; format: cell-based, human
[13] = test system: patients with relapsed CLL; experiment: Phase 1–2 multicenter study: safety, adverse events; format: in vivo
[14] = all patients, median follow-up 14.3 months

C=CC(=O)Nc1cccc(Nc2nc(Nc3ccc(OCCOC)cc3)ncc2F)c1 [CC-292]
Clinical results ([1]; CLL): inferior clinical results compared with ibrutinib
Tolerability ([1]; human, in vivo): well tolerated

CC#CC(=O)N1CCC[C@H]1c1nc(-c2ccc(C(=O)Nc3ccccn3)cc2)c2c(N)nccn12 [acalabrutinib, Acalabrutinib]
Platelet aggregation [2]: not the former
Phosphorylated Btk after treatment [3]: complete loss of phosphorylated Btk
Itk inhibition [4]: lack of Itk inhibition
Inhibition of antibody-mediated killing by natural killer cells [5]: does not inhibit
Clinical responses [6]: objective clinical responses
Pro-inflammatory cytokines [7]: decreased significantly
Serum IgG, IgA and IgM over time ([8]; excluding patients receiving intravenous immunoglobulin): did not demonstrate significant change
T cell (CD4+, CD8+), natural killer cell and monocyte numbers over time ([8]; human, in vivo): no clinically significant change
Absorption and elimination ([9]; in vivo): rapidly absorbed and eliminated
half-life ([9]; plasma): ~60 min
Response rate ([10]; 4 patients with prior idelalisib therapy): 100%
Resolution of B symptoms ([10]; by cycle 4): 88 % of patients
Resolution of B symptoms ([10]; by cycle 9): 100 % of patients
Response rate ([10]; 18 patients with del(17)(p13.1)): 100%
Patients experiencing reduction in lymphadenopathy ([10]; 59 of 60 patients): 98%
Progression-free survival events ([10]; a death from pneumonia (13 months) and a single progression (16 months)): 2 events
Best overall response rate (partial response and partial response with lymphocytosis) [10, 14]: 95%
Partial response with lymphocytosis [10, 14]: 10%
Stable disease [10, 14]: 5%
Cases of Richter’s transformation ([10]; median follow-up 14.3 months): No cases
Improvements in hemoglobin levels, platelet count and absolute neutrophil count ([10]; patients with baseline cytopenia): noted in the great majority of patients
Inhibition of EGFR signaling [11]: does not inhibit
Inhibition of B-cell receptor signaling [12]: dose-dependent inhibition
Grade 5 event of pneumonia ([13]; N=61): † The all-grade column includes one patient with a Grade 5 event of pneumonia.
Adverse event Arthralgia, All Grades ([13]; human, in vivo): 10 (16) number of patients (percent)
Adverse event Arthralgia, Grades 1–2 ([13]; human, in vivo): 9 (15) number of patients (percent)
Adverse event Arthralgia, Grades 3–4 ([13]; human, in vivo): 1 (2) number of patients (percent)
Adverse event Contusion, All Grades ([13]; human, in vivo): 11 (18) number of patients (percent)
Adverse event Contusion, Grades 1–2 ([13]; human, in vivo): 11 (18) number of patients (percent)
Adverse event Contusion, Grades 3–4 ([13]; human, in vivo): 0 (0) number of patients (percent)
Adverse event Decreased weight, All Grades ([13]; human, in vivo): 10 (16) number of patients (percent)
Adverse event Decreased weight, Grades 1–2 ([13]; human, in vivo): 10 (16) number of patients (percent)
Adverse event Decreased weight, Grades 3–4 ([13]; human, in vivo): 0 (0) number of patients (percent)
Adverse event Diarrhea, All Grades ([13]; human, in vivo): 24 (39) number of patients (percent)
Adverse event Diarrhea, Grades 1–2 ([13]; human, in vivo): 23 (38) number of patients (percent)
Adverse event Diarrhea, Grades 3–4 ([13]; human, in vivo): 1 (2) number of patients (percent)
Adverse event Fatigue, All Grades ([13]; human, in vivo): 13 (21) number of patients (percent)
Adverse event Fatigue, Grades 1–2 ([13]; human, in vivo): 11 (18) number of patients (percent)
Adverse event Fatigue, Grades 3–4 ([13]; human, in vivo): 2 (3) number of patients (percent)
Adverse event Headache, All Grades ([13]; human, in vivo): 26 (43) number of patients (percent)
Adverse event Headache, Grades 1–2 ([13]; human, in vivo): 26 (43) number of patients (percent)
Adverse event Headache, Grades 3–4 ([13]; human, in vivo): 0 (0) number of patients (percent)
Adverse event Hypertension, All Grades ([13]; human, in vivo): 12 (20) number of patients (percent)
Adverse event Hypertension, Grades 1–2 ([13]; human, in vivo): 8 (13) number of patients (percent)
Adverse event Hypertension, Grades 3–4 ([13]; human, in vivo): 4 (7) number of patients (percent)
Adverse event Increased weight, All Grades ([13]; human, in vivo): 16 (26) number of patients (percent)
Adverse event Increased weight, Grades 1–2 ([13]; human, in vivo): 15 (25) number of patients (percent)
Adverse event Increased weight, Grades 3–4 ([13]; human, in vivo): 1 (2) number of patients (percent)
Adverse event Nausea, All Grades ([13]; human, in vivo): 12 (20) number of patients (percent)
Adverse event Nausea, Grades 1–2 ([13]; human, in vivo): 12 (20) number of patients (percent)
Adverse event Nausea, Grades 3–4 ([13]; human, in vivo): 0 (0) number of patients (percent)
Adverse event Peripheral edema, All Grades ([13]; human, in vivo): 13 (21) number of patients (percent)
Adverse event Peripheral edema, Grades 1–2 ([13]; human, in vivo): 13 (21) number of patients (percent)
Adverse event Peripheral edema, Grades 3–4 ([13]; human, in vivo): 0 (0) number of patients (percent)
Adverse event Petechiae, All Grades ([13]; human, in vivo): 10 (16) number of patients (percent)
Adverse event Petechiae, Grades 1–2 ([13]; human, in vivo): 10 (16) number of patients (percent)
Adverse event Petechiae, Grades 3–4 ([13]; human, in vivo): 0 (0) number of patients (percent)
Adverse event Pyrexia, All Grades ([13]; human, in vivo): 14 (23) number of patients (percent)
Adverse event Pyrexia, Grades 1–2 ([13]; human, in vivo): 12 (20) number of patients (percent)
Adverse event Pyrexia, Grades 3–4 ([13]; human, in vivo): 2 (3) number of patients (percent)
Adverse event Upper respiratory tract infection, All Grades ([13]; human, in vivo): 14 (23) number of patients (percent)
Adverse event Upper respiratory tract infection, Grades 1–2 ([13]; human, in vivo): 14 (23) number of patients (percent)
Adverse event Upper respiratory tract infection, Grades 3–4 ([13]; human, in vivo): 0 (0) number of patients (percent)
Most common adverse events: diarrhea ([13]; human, in vivo): 39%
Most common adverse events: headache ([13]; human, in vivo): 43%
Most common adverse events: increased weight ([13]; human, in vivo): 26%
Most common adverse events: pyrexia ([13]; human, in vivo): 23%
Most common adverse events: upper respiratory tract infection ([13]; human, in vivo): 23%
Dose-limiting toxicities ([13]; in vivo): No dose-limiting toxicities
Major hemorrhage or atrial fibrillation ([13]; in vivo): No major hemorrhage or atrial fibrillation
Severe diarrhea, rash, arthralgia/myalgia, bruising and bleeding events ([13]; in vivo): rare
Tolerability of long-term therapy ([13]; in vivo): well tolerated
